Screens from PubChem.
E-selectin induc – E-selectin induction in HUVECs, primary screen, imaging, HUVEC, immunofluorescence imaging, single point | P16581 | normalized: neutral wells 0, TNF-alpha wells 100 | activation, % at 7.58 µM | 0.37% of 260,000 active;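 active means mean E-selectin-positive cell signal at least 10% of the positive control, reached in at least 60% of replicates, without over 20% cell loss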
Target sequence (P16581 whole entry, looked up): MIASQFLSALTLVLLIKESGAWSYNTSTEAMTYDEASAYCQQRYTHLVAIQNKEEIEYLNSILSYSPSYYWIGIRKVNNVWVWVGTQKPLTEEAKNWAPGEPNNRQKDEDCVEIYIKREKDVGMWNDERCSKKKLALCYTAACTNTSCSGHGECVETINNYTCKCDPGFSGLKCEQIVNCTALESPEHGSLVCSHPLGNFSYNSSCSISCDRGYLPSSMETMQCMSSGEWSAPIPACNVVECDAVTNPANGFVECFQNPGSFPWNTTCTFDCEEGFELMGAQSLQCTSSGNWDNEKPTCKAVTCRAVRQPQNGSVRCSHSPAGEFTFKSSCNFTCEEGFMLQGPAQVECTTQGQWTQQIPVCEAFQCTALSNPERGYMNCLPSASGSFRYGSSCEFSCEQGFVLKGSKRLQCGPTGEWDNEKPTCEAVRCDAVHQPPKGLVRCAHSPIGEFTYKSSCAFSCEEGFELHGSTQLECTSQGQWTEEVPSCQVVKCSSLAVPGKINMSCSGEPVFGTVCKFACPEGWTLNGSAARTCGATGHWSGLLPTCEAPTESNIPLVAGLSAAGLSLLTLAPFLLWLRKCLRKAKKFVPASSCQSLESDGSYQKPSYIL
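Read-out basis: % PE-positive cells; Test system: HUVEC primary endothelial cells; Technique: immunofluorescence imaging; Dosing: single-point compound dose.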
Xi reactivation – activators of inactive X chromosome reactivation, primary screen, imaging, XiGFP fibroblasts, GFP high-content imaging, set 2 | XiGFP mouse fibroblasts, % GFP-positive cells imaging, 3 d; cells co-treated with 5-aza-dC sensitizer; scaled so ellipticine positive control = 100% | AID 743238, 2013 | 0.055% of 360,000 active | activation, % at 7.58 µM;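 active means mean normalized replicate activation at least 10% and every replicate at or above 10%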
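Material: XiGFP fibroblasts, SV40-immortalized; Buffer or medium: DMEM containing 5-aza-dC; Compound dosing: single point; Times: 3 days compound exposure.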
F508del corr – F508del CFTR correction, initial screen, CFBE line, single point. CFBE cells, YFP halide quenching; stimulated with forskolin plus potentiator P3; % fluorescence drop versus neutral controls. activity (quench increase), % at 7.58 µM. 0.36% of 350,000 active;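 active means mean added fluorescence quench of at least 8% versus neutral control, with both replicates also reaching 8%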;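 further: cells transiently co-express mutant CFTR-F508del with the halide-sensitive YFP; corrector assay measuring rescue of mutant channel to the surface after 24 h compound exposure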
Each line names hits and unclear results; the compound was inactive in the other large screens; ! = not confirmed by another sample. Compounds with a hit are over-represented: about 0.61% of the library has one in this group of screens.

COc1ccc(/C=N/NC(=O)c2cc3cc(OC)c(OC)cc3[nH]2)cc1	none (no result: F508del corr)
COCCOC(=O)c1[nH]c2c(c1C)C(=O)CC(c1cccs1)C2 (centres undefined)	F508del corr 13.1 (no result: E-selectin induc)
Cn1cnc(S(=O)(=O)N2CCCCN3[C@H](CO)[C@@H](c4ccc(C5=CCCC5)cc4)[C@H]3C2)c1	none (no result: E-selectin induc, Xi reactivation)
CCOC(=O)c1nn(-c2ccccc2)cc1O	none
O=C(N/N=C/c1ccccc1O)C(=O)N1CCCCCC1	none (no result: E-selectin induc)
CC(C)NC(=O)N(C)C[C@@H]1Oc2ccc(NC(=O)Cn3cnnn3)cc2CC(=O)N([C@@H](C)CO)C[C@H]1C	E-selectin induc 66
COCCN(Cc1cc2cc(C)cc(C)c2nc1Cl)C(=O)Nc1ccccc1	none (no result: E-selectin induc, Xi reactivation)
NC(=NCCCCCCN=C(N)/N=C(\N)Nc1ccc(Cl)cc1)/N=C(\N)Nc1ccc(Cl)cc1	F508del corr 11.5!
COc1ccc(Cl)cc1NC(=O)CN(C)CC(=O)Nc1cc(OC)c(OC)c(OC)c1	F508del corr 12.6
COc1ccc(NC(=O)N(C)C[C@H]2Oc3c(NC(=O)C4CCOCC4)cccc3C(=O)N([C@H](C)CO)C[C@@H]2C)cc1	none
C[C@H](CO)N1C[C@H](C)[C@H](CN(C)S(=O)(=O)c2ccc(Cl)cc2)Oc2c(NC(=O)C3CCCCC3)cccc2C1=O	E-selectin induc 36.3
COc1ccc2c3c(n(C)c2c1)[C@@H](CO)N(C(=O)C1CC1)CC31CCN(Cc2cccc(F)c2)CC1	none
C[C@H]1CN([C@@H](C)CO)C(=O)c2cc(NC(=O)Cn3cnnn3)ccc2O[C@@H]1CN(C)S(=O)(=O)c1ccccc1	none
COc1ccc(-c2ccc3oc(-c4ccc(OC)cc4)c(C#CCO)c3c2)cc1	F508del corr 9.3
C[C@@H]1CN([C@@H](C)CO)C(=O)Cc2cc(NC(=O)c3ccncc3)ccc2O[C@@H]1CN(C)C(=O)Nc1ccc(C(F)(F)F)cc1	E-selectin induc 74
COc1ccc2c3c([nH]c2c1)[C@@H](CO)N(C(=O)Nc1ccc(F)cc1)CC31CCN(S(=O)(=O)c2ccccc2)CC1	none
N#C[C@H]1[C@@H](c2ccc(C3=CCCCC3)cc2)[C@H](CO)N1C(=O)NC1CCCC1	none
O=C(CN1CCOCC1)N[C@H]1CC[C@H](CCn2cc(C3CCCCC3)nn2)O[C@H]1CO	none
C[C@@H]1CN([C@@H](C)CO)C(=O)Cc2cc(NC(=O)Nc3ccc(F)cc3)ccc2O[C@H]1CN(C)Cc1ccc(C(=O)O)cc1	E-selectin induc 55
C[C@H]1CN([C@@H](C)CO)C(=O)c2cc(/C=C/c3ccccc3)cnc2O[C@@H]1CN(C)S(=O)(=O)c1cn(C)cn1	none (no result: F508del corr)
COc1ccc(CN(C)C[C@@H]2Oc3ccc(NC(=O)NC(C)C)cc3CC(=O)N([C@H](C)CO)C[C@@H]2C)cc1	none
C[C@H](NC(=O)C[C@@H]1C=C[C@H](NC(=O)Nc2ccc3c(c2)OCO3)[C@@H](CO)O1)c1ccccc1	none
CC(C)NC(=O)N(C)C[C@H]1Oc2cc(-c3cncnc3)ccc2S(=O)(=O)N([C@H](C)CO)C[C@H]1C	none
COc1ccc2c3c([nH]c2c1)[C@H](CO)N(C(=O)NC(C)C)CC31CCN(Cc2ccccc2)CC1	none
O=C(NNC(=O)c1ccncc1)Nc1ccccc1	none
COc1ccc(CNC(=O)CN(C(=O)c2csnn2)c2ccc3c(c2)OCCO3)cc1	none
COc1cccc(NC(=O)c2cnc(SCC(=O)NCc3ccc4c(c3)OCO4)n(C)c2=O)c1	F508del corr 8.1
O=C(NCc1ccccc1)C1C(=O)Nc2ccccc2C(=O)N1C1CCCC1 (centres undefined)	none
CC(C)NC(=O)N(C)C[C@@H]1Oc2ccc(NC(=O)Cc3cn(C)c4ccccc34)cc2C(=O)N([C@@H](C)CO)C[C@@H]1C	none
O=C(CN1CCOCC1)NCC[C@@H]1CC[C@H](NC(=O)Nc2ccccc2)[C@@H](CO)O1	none
COC(=O)[C@H](CCSC)NC(=O)Cn1cc(C)c(=O)[nH]c1=O	F508del corr 8.7
C[C@H](CO)N1C[C@H](C)[C@H](CN(C)C(=O)Nc2ccccc2)Oc2c(NS(=O)(=O)c3cccs3)cccc2C1=O	E-selectin induc 50.1
CCCCN(C)CCNS(=O)(=O)c1ccc2c(c1)n(C)c(=O)c(=O)n2C	E-selectin induc 164
COCC(=O)N1C[C@@H](C)[C@H](OC)CN(C)C(=O)c2cc(NC(=O)NC(C)C)ccc2OC[C@@H]1C	none
C[C@@H]1CN([C@H](C)CO)C(=O)c2cc(NC(=O)c3ccncc3)ccc2O[C@@H](C)CCCCO[C@H]1CN(C)Cc1ccncc1	none
C[C@H]1CN([C@@H](C)CO)C(=O)c2cc(C#Cc3ccncc3)cnc2O[C@@H]1CN(C)CC1CCCC1	none
COc1ccc2c3c(n(C)c2c1)[C@@H](CO)N(C(=O)C1CCC1)CC31CN(Cc2cccc(F)c2)C1	none (no result: E-selectin induc, F508del corr)
N#CCC(=O)N/N=C/c1cn(Cc2ccccc2C#N)c2ccccc12	none
COC(=O)C[C@H](NC(=O)Cn1cc(C)c(=O)[nH]c1=O)C(=O)OC	none
COc1ccc(S(=O)(=O)N(C)C[C@H]2Oc3ccc(NC(=O)CCCN(C)C)cc3C(=O)N([C@@H](C)CO)C[C@H]2C)cc1	E-selectin induc 97.0
CCCCN(C)C(=O)c1ccc(CS(=O)(=O)c2ccccc2C)o1	none (no result: E-selectin induc)
O=C(C[C@@H]1CC[C@H](NC(=O)CC2CC2)[C@@H](CO)O1)NCc1ccc(-c2ccccc2)cc1	none
COc1ccc(/C=N/NC(=O)c2cc[n+]([O-])cc2)cc1	E-selectin induc 42.1
Cc1cc(F)ccc1S(=O)(=O)N1CCCCC1CCNC(=O)C(=O)NCc1ccccn1 (centres undefined)	E-selectin induc 75
C[C@@H]1CN([C@H](C)CO)C(=O)c2cc(NS(=O)(=O)c3cccs3)ccc2O[C@@H]1CN(C)S(=O)(=O)c1cn(C)cn1	none
COc1cc(OC)c2c(-c3cccc(-c4sccc4C(C)=O)c3)cc(=O)oc2c1	F508del corr 9.7
CCCNC(=O)C[C@H]1CC[C@@H]2[C@H](COC[C@H](O)CN2C(=O)c2cc(Cl)cc(Cl)c2)O1	none
O=C(CN1C(=O)c2ccccc2C1=O)NC1(C(=O)O)CCCC1	none
CCNC(=O)C[C@@H]1C=C[C@@H](NC(=O)NC2CCCCC2)[C@H](CO)O1	F508del corr 8.8
O=C(NNC(=O)c1ccncc1)Nc1ccc(Cl)cc1	F508del corr 8.2
C[C@@H]1CN([C@H](C)CO)C(=O)c2cc(NS(C)(=O)=O)ccc2O[C@@H]1CN(C)Cc1ccc(C(F)(F)F)cc1	E-selectin induc 110
CS(=O)(=O)c1ccccc1C(=O)N(CCc1ccccc1)Cc1ccccc1	none
Cc1ccc(S(=O)(=O)Nc2cccc3c2O[C@H](CN(C)S(=O)(=O)c2ccc(Cl)cc2)[C@H](C)CN([C@H](C)CO)C3=O)cc1	none
COc1ccc(S(=O)(=O)N(C)C[C@@H]2Oc3ccc(NC(=O)CCCN(C)C)cc3C(=O)N([C@H](C)CO)C[C@@H]2C)cc1	none
COCC(=O)N(C)C[C@@H]1[C@@H](c2ccc(-c3cccnc3)cc2)[C@H](CO)N1C(C)=O	none
COc1ccc(NC(=O)N2CC(=O)N3[C@@H](CO)[C@@H](c4ccc(/C=C/c5ccccc5)cc4)[C@@H]3C2)cc1	none (no result: E-selectin induc, Xi reactivation)
C[C@@H]1CCCCO[C@@H](CN(C)S(C)(=O)=O)[C@@H](C)CN([C@H](C)CO)C(=O)c2cc(NC(=O)CCCN(C)C)ccc2O1	E-selectin induc 49
CCCNC(=O)N1CC2(CN(CC3CCCCC3)C2)c2c(n(C)c3cc(OC)ccc23)[C@@H]1CO	none
CCn1c(SC(C)C(=O)NCC2CCCO2)nc2scc(-c3ccccc3)c2c1=O (centres undefined)	none (no result: E-selectin induc)
